Laboratory results: ChEMBL document CHEMBL3259528, “Exploring 5-nitrofuran derivatives against nosocomial pathogens: synthesis, antimicrobial activity and chemometric analysis” (2014)
≈ marks a conversion by molar mass, not a printed value. Calls of active or inactive are those of the source. The calls are words filed in the database; no cut-off is given here.

What was measured:
[1] = test system: Staphylococcus aureus; assay: Antimicrobial activity against Staphylococcus aureus ATCC 29213 after 18 hrs by modified broth microdilution method; assay type: functional
In short: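 PGI90, the concentration giving 90% growth inhibition, fitted with an exponential growth curve from at least seven concentrations of the MIC assay. Inhibition % = [(Ac − Ap)/Ac] × 100 from A620 of drug-free control versus drug-treated culture. Checked by a modified broth microdilution (Phase 2).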

[2] = test system: Staphylococcus aureus; assay: Antimicrobial activity against Staphylococcus aureus ATCC 29213 after 24 to 48 hrs by two-fold broth microdilution method; assay type: functional
[3] = test system: Serratia marcescens; assay: Antimicrobial activity against Serratia marcescens ATCC 14576 at 128 uM after 24 to 48 hrs by two-fold broth microdilution method; assay type: functional, organism-based
In short: (§1)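 Antibacterial microdilution in CAMH, inoculum 0.5 McFarland diluted in saline/CAMH, 35 °C for 18 h, with further reads at 24 and 48 h. Activity is scored at the maximum tested concentration, 128 µM. Triplicate.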

[4] = test system: Enterobacter cloacae; assay: Antimicrobial activity against Enterobacter cloacae ATCC 23355 at 128 uM after 24 to 48 hrs by two-fold broth microdilution method; assay type: functional, organism-based; in short: as §1
[5] = test system: Klebsiella pneumoniae; assay: Antimicrobial activity against Klebsiella pneumoniae ATCC 700603 at 128 uM after 24 to 48 hrs by two-fold broth microdilution method; assay type: functional, organism-based; in short: as §1
[6] = test system: Candida albicans; assay: Antimicrobial activity against Candida albicans ATCC 537Y after 48 hrs by two-fold broth microdilution method; assay type: functional
In short: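 Two-fold serial dilutions in RPMI 1640 per CLSI M27-A2. Stocks in DMSO/RPMI 1:20 v/v. Test range 1.0–64 µM. Inoculum set to 0.5 McFarland, then diluted in saline and RPMI 1640. Plates held at 35 °C for 48 h. MIC is the lowest concentration giving prominent growth reduction. Run in triplicate.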

[7] = test system: Escherichia coli; assay: Antimicrobial activity against Escherichia coli ATCC 25922 at 128 uM after 24 to 48 hrs by two-fold broth microdilution method; assay type: functional, organism-based; in short: as §1
[8] = test system: Candida albicans; assay: Antimicrobial activity against Candida albicans ATCC 537Y at 64 uM after 48 hrs by two-fold broth microdilution method; assay type: functional, organism-based
In short: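 Single top concentration of the antifungal microdilution: RPMI 1640, inoculum 0.5 McFarland diluted in saline/RPMI, 35 °C for 48 h. Activity is judged at the highest tested level, 64 µM. Run in triplicate.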

[9] = test system: Enterococcus faecalis; assay: Antimicrobial activity against Enterococcus faecalis ATCC 29212 after 24 to 48 hrs by two-fold broth microdilution method; assay type: functional
[10] = test system: Escherichia coli; assay: Antimicrobial activity against Escherichia coli ATCC 25922 after 24 to 48 hrs by two-fold broth microdilution method; assay type: functional
[11] = test system: Serratia marcescens; assay: Antimicrobial activity against Serratia marcescens ATCC 14576 after 24 to 48 hrs by two-fold broth microdilution method; assay type: functional

SMILES	log(1/MIC>90) [1]	MIC [2]	MIC90 [2]	MIC [6]	MIC90 [6]	MIC [9]	MIC90 [9]	MIC [10]	MIC90 [10]	MIC [11]	MIC90 [11]	Activity [3]	Activity [4]	Activity [5]	Activity [7]	Activity [8]
CCCc1ccc(C2=NN(C(C)=O)C(c3ccc([N+](=O)[O-])o3)O2)cc1 (stereo not drawn)	4.81	8 µM (≈ 2.75 µg/mL)	15.4 µM (≈ 5.28 µg/mL)	32 µM (≈ 11 µg/mL)	46 µM (≈ 15.8 µg/mL)	–	–	–	–	–	–	inactive	inactive	inactive	inactive	–
CCOc1ccc(C2=NN(C(C)=O)C(c3ccc([N+](=O)[O-])o3)O2)cc1 (stereo not drawn)	5.09	8 µM (≈ 2.76 µg/mL)	8.14 µM (≈ 2.81 µg/mL)	8 µM (≈ 2.76 µg/mL)	8.39 µM (≈ 2.9 µg/mL)	–	–	64 µM (≈ 22.1 µg/mL)	78.6 µM (≈ 27.1 µg/mL)	64 µM (≈ 22.1 µg/mL)	85.7 µM (≈ 29.6 µg/mL)	–	inactive	inactive	–	–
CC(=O)N1N=C(c2ccc(F)cc2)OC1c1ccc([N+](=O)[O-])o1 (stereo not drawn)	5.07	8 µM (≈ 2.55 µg/mL)	8.43 µM (≈ 2.69 µg/mL)	32 µM (≈ 10.2 µg/mL)	43.1 µM (≈ 13.8 µg/mL)	64 µM (≈ 20.4 µg/mL)	97.3 µM (≈ 31.1 µg/mL)	64 µM (≈ 20.4 µg/mL)	91 µM (≈ 29.1 µg/mL)	–	–	inactive	inactive	inactive	–	–
CC(=O)N1N=C(c2ccc(C)cc2)OC1c1ccc([N+](=O)[O-])o1 (stereo not drawn)	4.91	8 µM (≈ 2.52 µg/mL)	12.2 µM (≈ 3.85 µg/mL)	32 µM (≈ 10.1 µg/mL)	49.9 µM (≈ 15.7 µg/mL)	–	–	–	–	–	–	inactive	inactive	inactive	inactive	–
CCCCOc1ccc(C2=NN(C(C)=O)C(c3ccc([N+](=O)[O-])o3)O2)cc1 (stereo not drawn)	4.77	16 µM (≈ 5.97 µg/mL)	16.9 µM (≈ 6.3 µg/mL)	32 µM (≈ 11.9 µg/mL)	41 µM (≈ 15.3 µg/mL)	–	–	64 µM (≈ 23.9 µg/mL)	77.9 µM (≈ 29.1 µg/mL)	–	–	inactive	inactive	inactive	–	–
CC(=O)N1N=C(c2ccc(I)cc2)OC1c1ccc([N+](=O)[O-])o1 (stereo not drawn)	5.13	4 µM (≈ 1.71 µg/mL)	6.29 µM (≈ 2.69 µg/mL)	–	–	–	–	–	–	–	–	inactive	inactive	inactive	inactive	inactive

Continued, in another order:

log(1/MIC>90) [1]	MIC [2]	MIC90 [2]	MIC [6]	MIC90 [6]	MIC [9]	MIC90 [9]	MIC [10]	MIC90 [10]	MIC [11]	MIC90 [11]	SMILES	Activity [3]	Activity [4]	Activity [5]	Activity [7]	Activity [8]
4.73	16 µM (≈ 5.72 µg/mL)	18.5 µM (≈ 6.6 µg/mL)	–	–	–	–	–	–	–	–	CCCCc1ccc(C2=NN(C(C)=O)C(c3ccc([N+](=O)[O-])o3)O2)cc1 (stereo not drawn)	inactive	inactive	inactive	inactive	inactive
5.05	4 µM (≈ 1.21 µg/mL)	8.93 µM (≈ 2.69 µg/mL)	8 µM (≈ 2.41 µg/mL)	15.8 µM (≈ 4.77 µg/mL)	32 µM (≈ 9.64 µg/mL)	52.9 µM (≈ 15.9 µg/mL)	–	–	–	–	CC(=O)N1N=C(c2ccccc2)OC1c1ccc([N+](=O)[O-])o1 (stereo not drawn)	inactive	inactive	inactive	inactive	–
5.5	4 µM (≈ 1.31 µg/mL)	7.49 µM (≈ 2.46 µg/mL)	16 µM (≈ 5.25 µg/mL)	32.2 µM (≈ 10.6 µg/mL)	32 µM (≈ 10.5 µg/mL)	59.7 µM (≈ 19.6 µg/mL)	64 µM (≈ 21 µg/mL)	85 µM (≈ 27.9 µg/mL)	–	–	O=C(N/N=C/c1ccc([N+](=O)[O-])o1)c1ccc(Cl)c(Cl)c1	inactive	inactive	inactive	–	–
5.13	4 µM (≈ 1.31 µg/mL)	4.83 µM (≈ 1.58 µg/mL)	32 µM (≈ 10.5 µg/mL)	48 µM (≈ 15.8 µg/mL)	32 µM (≈ 10.5 µg/mL)	58.7 µM (≈ 19.3 µg/mL)	64 µM (≈ 21 µg/mL)	87.7 µM (≈ 28.8 µg/mL)	–	–	O=C(N/N=C/c1ccc([N+](=O)[O-])o1)c1ccc(Cl)cc1Cl	inactive	inactive	inactive	–	–
–	–	–	< 20 µM	–	–	–	–	–	–	–	CCC(C)n1ncn(-c2ccc(N3CCN(c4ccc(OCC5COC(Cn6cncn6)(c6ccc(Cl)cc6Cl)O5)cc4)CC3)cc2)c1=O (stereo not drawn) [ITRACONAZOLE]	–	–	–	–	–
5.28	4 µM (≈ 1.26 µg/mL)	5.28 µM (≈ 1.66 µg/mL)	–	–	32 µM (≈ 10.1 µg/mL)	59.8 µM (≈ 18.9 µg/mL)	–	–	–	–	CC(C)(C)c1ccc(C(=O)N/N=C/c2ccc([N+](=O)[O-])o2)cc1	inactive	inactive	inactive	inactive	inactive
